Experimental data from article PMC9742164 (ChemMedChem, 2022).
In brackets after ≈: the same amount, converted by molar mass.

Assays:
[1] = biological target: T1, E. coli DNA gyrase (Escherichia coli, UniProt P0AES6); test: Gel-based DNA gyrase supercoiling inhibition assay; type: biochemical; details: for Inhibition of E. coli DNA gyrase: polyphenol screen, in words; for IC50: supercoiling
[2] = tested on: S. aureus ATCC 14775; test: MIC broth microdilution; type: cell-based
[3] = tested on: MRSA ATCC 33591; test: MIC broth microdilution; type: cell-based, methicillin-resistant Staphylococcus aureus
[4] = tested on: B. subtilis ATCC 6633; test: MIC broth microdilution; type: cell-based
[5] = tested on: E. coli ATCC 25922; test: MIC broth microdilution; type: cell-based
[6] = tested on: E. coli imp BAS3023; type: cell-based; details: E. coli imp BAS3023 (imp4213 permeability mutation)
[7] = biological target: T1, E. coli DNA gyrase; test: SDFQ-based DNA gyrase supercoiling inhibition assay; type: biochemical
[8] = biological target: T2, E. coli DNA topoisomerase IV (Escherichia coli, UniProt P20083); test: Gel-based DNA relaxation assay by topoisomerase IV; type: biochemical; details: for IC50: IC50 against E. coli topoisomerase IV, relaxation; for Inhibition of E. coli DNA topoisomerase IV: in words
T2 sequence (P20083 whole entry): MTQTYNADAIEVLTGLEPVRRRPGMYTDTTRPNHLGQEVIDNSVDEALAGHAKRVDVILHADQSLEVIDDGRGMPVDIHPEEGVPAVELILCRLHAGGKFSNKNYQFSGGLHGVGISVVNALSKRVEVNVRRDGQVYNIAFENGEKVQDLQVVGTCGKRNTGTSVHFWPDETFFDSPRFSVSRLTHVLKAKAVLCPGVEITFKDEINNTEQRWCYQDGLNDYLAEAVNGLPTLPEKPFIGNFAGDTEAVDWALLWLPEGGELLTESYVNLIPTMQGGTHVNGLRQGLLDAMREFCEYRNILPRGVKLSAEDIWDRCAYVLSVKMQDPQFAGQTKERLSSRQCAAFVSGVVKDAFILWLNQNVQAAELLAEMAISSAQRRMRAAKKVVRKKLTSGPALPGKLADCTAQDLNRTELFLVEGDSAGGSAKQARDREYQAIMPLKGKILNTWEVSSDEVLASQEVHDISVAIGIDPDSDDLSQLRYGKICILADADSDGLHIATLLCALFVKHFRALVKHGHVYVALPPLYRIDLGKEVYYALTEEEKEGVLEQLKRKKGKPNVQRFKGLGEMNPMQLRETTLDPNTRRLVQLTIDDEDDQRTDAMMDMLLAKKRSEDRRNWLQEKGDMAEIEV
T2 sequence (P0AFI2 whole entry, further chain): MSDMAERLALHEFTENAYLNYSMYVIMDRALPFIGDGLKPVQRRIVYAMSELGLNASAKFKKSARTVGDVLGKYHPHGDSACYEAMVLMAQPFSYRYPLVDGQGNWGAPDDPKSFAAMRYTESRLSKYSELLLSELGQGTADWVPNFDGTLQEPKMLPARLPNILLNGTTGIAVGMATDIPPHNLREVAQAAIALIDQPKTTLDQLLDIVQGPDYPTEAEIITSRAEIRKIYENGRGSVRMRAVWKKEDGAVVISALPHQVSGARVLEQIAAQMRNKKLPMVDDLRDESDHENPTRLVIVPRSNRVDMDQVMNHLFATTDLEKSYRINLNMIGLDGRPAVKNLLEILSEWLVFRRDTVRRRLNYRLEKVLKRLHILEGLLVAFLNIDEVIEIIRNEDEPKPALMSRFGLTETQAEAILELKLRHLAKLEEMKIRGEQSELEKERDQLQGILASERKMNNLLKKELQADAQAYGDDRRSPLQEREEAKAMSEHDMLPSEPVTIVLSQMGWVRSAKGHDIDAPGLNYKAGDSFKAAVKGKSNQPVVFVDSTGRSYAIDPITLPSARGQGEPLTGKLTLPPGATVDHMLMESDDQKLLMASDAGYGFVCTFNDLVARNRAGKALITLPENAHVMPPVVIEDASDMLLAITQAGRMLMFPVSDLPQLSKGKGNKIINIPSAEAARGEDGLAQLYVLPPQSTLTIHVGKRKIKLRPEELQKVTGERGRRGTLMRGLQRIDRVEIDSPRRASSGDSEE

[9] = biological target: T2, E. coli DNA topoisomerase IV; test: SDFQ-based DNA relaxation assay by topoisomerase IV; type: biochemical
[10] = biological target: T2, E. coli DNA topoisomerase IV; test: DNA decatenation assay by topoisomerase IV; type: biochemical
[11] = biological target: T1, E. coli DNA gyrase; test: DNA gyrase ATPase linked assay; type: biochemical
Outline: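 Pyruvate kinase/lactate dehydrogenase-coupled NADH assay at 37°C. Buffer: 10 mM Tris-HCl pH 7.5, 0.2 mM EDTA, 1 mM MgCl2, 1 mM DTT, 2% glycerol. Mix: 50 nM gyrase or GyrB, 200 ng relaxed pAB1, 0.8 mM phosphoenolpyruvate, 1.2 U PK, 1.7 U LDH, 0.4 mM NADH. After 5 min preincubation, 2 mM ATP started the reaction, read at A340. Double-reciprocal plot with or without test compound at 500 nM; single-point at 100 μM.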

[12] = biological target: T2, E. coli DNA topoisomerase IV; test: Topoisomerase IV ATPase linked assay; type: biochemical; details: in words; 100 μM (Figure 4e)
Outline: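 Topoisomerase IV ATP hydrolysis was coupled to NADH oxidation via pyruvate kinase/lactate dehydrogenase, read at 340 nm, 37°C. Buffer: 10 mM Tris-HCl pH 7.5, 0.2 mM EDTA, 1 mM MgCl2, 1 mM DTT, 2% glycerol. Mix: relaxed pAB1, 0.8 mM phosphoenolpyruvate, 0.4 mM NADH. After 5 min preincubation, 2 mM ATP was added. Test compounds at 100 μM.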

[13] = biological target: E. coli DNA topoisomerase I (Escherichia coli, UniProt P06612); test: DNA relaxation assay by E. coli DNA topoisomerase I; type: biochemical; details: at 100 μM
E. coli DNA topoisomerase I, sequence (P06612 whole entry): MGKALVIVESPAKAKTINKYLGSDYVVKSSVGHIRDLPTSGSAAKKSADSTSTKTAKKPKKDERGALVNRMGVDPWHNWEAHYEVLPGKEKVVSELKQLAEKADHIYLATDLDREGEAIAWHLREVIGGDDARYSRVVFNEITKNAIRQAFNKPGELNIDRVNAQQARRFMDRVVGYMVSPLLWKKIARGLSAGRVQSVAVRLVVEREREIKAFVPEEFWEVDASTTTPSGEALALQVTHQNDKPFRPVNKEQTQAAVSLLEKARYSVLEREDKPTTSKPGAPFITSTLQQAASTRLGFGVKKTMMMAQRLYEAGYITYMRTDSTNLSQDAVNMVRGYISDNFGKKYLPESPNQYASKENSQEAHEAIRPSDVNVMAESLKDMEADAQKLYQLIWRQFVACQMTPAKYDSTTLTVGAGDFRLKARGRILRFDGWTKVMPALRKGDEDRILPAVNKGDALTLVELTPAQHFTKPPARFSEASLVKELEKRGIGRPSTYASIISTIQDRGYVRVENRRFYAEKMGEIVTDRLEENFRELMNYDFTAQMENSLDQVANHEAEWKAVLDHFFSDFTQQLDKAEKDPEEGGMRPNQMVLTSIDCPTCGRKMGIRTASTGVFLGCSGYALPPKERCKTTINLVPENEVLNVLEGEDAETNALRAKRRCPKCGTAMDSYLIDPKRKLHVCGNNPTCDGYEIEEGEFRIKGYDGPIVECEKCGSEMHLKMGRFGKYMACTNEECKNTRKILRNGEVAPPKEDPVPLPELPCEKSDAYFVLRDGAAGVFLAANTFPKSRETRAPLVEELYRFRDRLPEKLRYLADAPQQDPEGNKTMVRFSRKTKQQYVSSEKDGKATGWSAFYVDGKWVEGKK

[14] = biological target: T3, human DNA topoisomerase I (Homo sapiens, UniProt P11387); test: DNA relaxation assay by human DNA topoisomerase I; type: biochemical; details: at 100 μM
T3 sequence (P11387 1-765): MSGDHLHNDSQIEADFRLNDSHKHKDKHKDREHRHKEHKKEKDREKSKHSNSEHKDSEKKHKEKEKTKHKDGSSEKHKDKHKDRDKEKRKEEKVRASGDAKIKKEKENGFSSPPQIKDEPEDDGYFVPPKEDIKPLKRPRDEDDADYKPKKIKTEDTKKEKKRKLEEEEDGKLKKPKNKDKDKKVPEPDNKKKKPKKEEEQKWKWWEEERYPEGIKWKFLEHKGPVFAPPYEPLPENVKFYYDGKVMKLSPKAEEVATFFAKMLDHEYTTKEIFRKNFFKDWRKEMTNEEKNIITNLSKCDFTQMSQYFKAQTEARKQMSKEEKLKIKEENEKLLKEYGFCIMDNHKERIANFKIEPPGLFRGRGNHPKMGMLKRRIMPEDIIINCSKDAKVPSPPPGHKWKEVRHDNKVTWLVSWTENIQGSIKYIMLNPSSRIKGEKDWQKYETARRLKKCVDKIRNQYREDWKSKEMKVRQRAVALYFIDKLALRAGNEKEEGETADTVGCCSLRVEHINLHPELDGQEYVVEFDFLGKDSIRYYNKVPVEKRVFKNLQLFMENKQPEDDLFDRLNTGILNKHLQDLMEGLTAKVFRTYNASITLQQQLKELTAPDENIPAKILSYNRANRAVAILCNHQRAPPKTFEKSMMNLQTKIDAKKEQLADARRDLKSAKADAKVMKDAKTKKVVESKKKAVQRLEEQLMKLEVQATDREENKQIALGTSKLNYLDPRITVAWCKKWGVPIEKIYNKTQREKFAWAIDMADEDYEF

[15] = biological target: human DNA topoisomerase IIα (Homo sapiens, UniProt P11388); test: DNA relaxation assay by human DNA topoisomerase IIα; type: biochemical; details: at 100 μM
human DNA topoisomerase IIα, sequence (P11388 whole entry): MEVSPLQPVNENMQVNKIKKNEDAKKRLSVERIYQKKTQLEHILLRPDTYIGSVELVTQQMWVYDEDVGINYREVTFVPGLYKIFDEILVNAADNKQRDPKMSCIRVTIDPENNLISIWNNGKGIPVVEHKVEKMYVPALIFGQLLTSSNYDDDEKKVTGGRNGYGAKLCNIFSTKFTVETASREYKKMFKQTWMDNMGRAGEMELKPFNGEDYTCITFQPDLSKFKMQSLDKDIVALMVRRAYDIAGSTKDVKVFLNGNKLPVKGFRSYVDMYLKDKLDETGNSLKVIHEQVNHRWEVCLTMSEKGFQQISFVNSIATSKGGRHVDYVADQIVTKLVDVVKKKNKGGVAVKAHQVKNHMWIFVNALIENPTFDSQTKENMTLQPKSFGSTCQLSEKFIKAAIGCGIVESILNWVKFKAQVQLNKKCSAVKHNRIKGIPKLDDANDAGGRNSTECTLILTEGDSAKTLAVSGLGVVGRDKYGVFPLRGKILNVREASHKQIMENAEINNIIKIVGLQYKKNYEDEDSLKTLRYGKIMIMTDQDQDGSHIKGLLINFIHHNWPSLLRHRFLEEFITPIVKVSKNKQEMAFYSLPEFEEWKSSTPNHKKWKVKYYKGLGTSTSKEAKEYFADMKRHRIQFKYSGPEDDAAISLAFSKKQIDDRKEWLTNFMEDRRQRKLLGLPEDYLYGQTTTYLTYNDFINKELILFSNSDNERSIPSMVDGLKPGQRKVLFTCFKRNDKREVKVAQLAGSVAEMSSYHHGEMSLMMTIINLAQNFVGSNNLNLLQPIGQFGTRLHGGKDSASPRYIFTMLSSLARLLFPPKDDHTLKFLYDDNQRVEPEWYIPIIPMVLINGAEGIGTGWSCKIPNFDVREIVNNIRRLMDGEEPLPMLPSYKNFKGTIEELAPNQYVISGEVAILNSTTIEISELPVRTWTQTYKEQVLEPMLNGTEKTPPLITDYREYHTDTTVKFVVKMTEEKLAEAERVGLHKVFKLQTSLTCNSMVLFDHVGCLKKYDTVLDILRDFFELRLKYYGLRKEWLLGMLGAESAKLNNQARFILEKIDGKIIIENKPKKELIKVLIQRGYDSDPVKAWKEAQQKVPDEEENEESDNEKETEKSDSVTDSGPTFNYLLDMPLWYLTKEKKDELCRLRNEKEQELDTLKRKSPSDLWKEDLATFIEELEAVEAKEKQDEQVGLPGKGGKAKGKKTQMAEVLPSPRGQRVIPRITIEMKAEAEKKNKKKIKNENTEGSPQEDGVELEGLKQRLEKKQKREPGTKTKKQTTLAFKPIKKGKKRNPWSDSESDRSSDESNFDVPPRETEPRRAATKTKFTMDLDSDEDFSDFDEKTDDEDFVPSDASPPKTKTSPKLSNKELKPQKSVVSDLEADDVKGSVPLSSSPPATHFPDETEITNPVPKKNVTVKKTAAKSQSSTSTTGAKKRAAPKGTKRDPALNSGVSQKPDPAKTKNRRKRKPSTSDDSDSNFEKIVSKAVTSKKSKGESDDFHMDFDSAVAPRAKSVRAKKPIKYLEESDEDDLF

[16] = biological target: T1, E. coli DNA gyrase; test: DNA gyrase-mediated DNA cleavage assay; type: biochemical; details: up to 200 μM digallic acid
Outline: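 Plasmid pBR322 (250 ng) and 20 nM E. coli gyrase were incubated in gyrase buffer with test compound (0–200 μM) at 37°C for 15 min. Then 0.2% SDS and 0.1 mg/mL proteinase K were added to trap cleavage complexes, with 30 min more at 37°C. […] Products ran on 1% agarose containing 0.5 μg/mL ethidium bromide.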

[17] = IC50 against E. coli DNA gyrase, Gel-based
[18] = Staphylococcus aureus, ATCC14775
[19] = Staphylococcus aureus, ATCC33591|MRSA

For O=C(/C=C/c1ccc(O)c(O)c1)O[C@@H]1CC(O)(C(=O)O)C[C@@H](OC(=O)/C=C/c2ccc(O)c(O)c2)C1O (stereo partly drawn) [3,5-dicaffeoylquinic acid, reference compound], the “Inhibition of E. coli DNA gyrase” value [1] was “strongly inhibit”.
O=C(Oc1ccc(-c2ccccc2)cc1)c1cc(O)c(O)c(O)c1 [Biphenyl gallate, biphenyl gallate] showed an MIC ([2]; S. aureus ATCC 14775) of 50 µM (≈ 16.1 µg/mL), an MIC ([3]; MRSA ATCC 33591) of 50 µM (≈ 16.1 µg/mL) and an MIC [4] of 50 to 100 µM. For the same compound, the MIC ([5]; E. coli ATCC 25922) was greater than 200 µM and the MIC [6] was 200 µM (≈ 64.5 µg/mL).
CCCCOC(=O)c1cc(O)c(O)c(O)c1 [Butyl gallate, butyl gallate] showed an IC50 [1, 17] greater than 100 µM, an IC50 [7] greater than 100 µM and an IC50 ([8]; Gel-based) greater than 100 µM. The IC50 [9] was greater than 100 µM, the MIC [2, 18] was greater than 200 µM and the MIC [3, 19] was greater than 200 µM. It also gave an MIC ([5]; Escherichia coli, ATCC25922) greater than 200 µM.
For O=C(O)c1cc(O)c(O)c(OC(=O)c2cc(O)c(O)c(O)c2)c1 [Digallic acid, digallic acid], the IC50 [1, 17] was 2 µM, the IC50 ([1]; IC50 against E. coli DNA gyrase, gel (Figure 1)) was roughly 2 µM and the IC50 [7] was 1.9 µM. The IC50 ([8]; Gel-based) was 8 µM, the IC50 [8] was roughly 8 µM and the IC50 [9] was 7.3 µM. The IC50 [10] was roughly 4 µM, the Ki [11] was 0.347 µM and the “Vmax of gyrase ATPase” value ([11]; in the presence of 500 nM of digallic acid, without inhibitor 16.3 ± 2.5 nM/s) was 17.8 ± 5.0 nM/s. The “Inhibition of ATPase activities of E. coli DNA gyrase” value ([11]; in words, 100 μM (Figure 3d)) was “greatly inhibit”, the “Inhibition of ATPase activities of bacterial DNA topoisomerase IV” value [12] was “inhibit” and the “Inhibition of E. coli DNA topoisomerase I” value [13] was “do not inhibit”. For the same compound, the “Inhibition of human DNA topoisomerase I” value [14] was “do not inhibit”, the “Inhibition of human DNA topoisomerase IIα” value [15] was “do not inhibit” and the “Gyrase poisoning (gyrase-mediated DNA cleavage)” value [16] was “not bacterial DNA gyrase poisons”. It also gave an MIC [2, 18] of 200 µM (≈ 64.4 µg/mL), an MIC [3, 19] of 200 µM (≈ 64.4 µg/mL) and an MIC ([5]; Escherichia coli, ATCC25922) greater than 200 µM.
CCCCCCCCCCCCOC(=O)c1cc(O)c(O)c(O)c1 [Dodecyl gallate, dodecyl gallate] was tested, and the IC50 [1, 17] was 15 µM, the IC50 [7] was 13.8 µM and the IC50 ([8]; Gel-based) was 50 µM. The “Inhibition of E. coli DNA topoisomerase IV” value [8] was “strongly inhibit”, the IC50 [9] was 36.9 µM and the MIC [2, 18] was 200 µM (≈ 67.7 µg/mL). For the same compound, the MIC [3, 19] was 200 µM (≈ 67.7 µg/mL) and the MIC ([5]; Escherichia coli, ATCC25922) was greater than 200 µM.
With O=C(O[C@@H]1Cc2c(O)cc(O)cc2O[C@@H]1c1cc(O)c(O)c(O)c1)c1cc(O)c(O)c(O)c1 [EGCG, epigallocatechin gallate, reference compound] the “Inhibition of E. coli DNA gyrase” value [1] was “strongly inhibit”.
Work on O=C(O)c1cc(O)c(O)c(O)c1 [Gallic acid, gallic acid] yielded an IC50 [1, 17] greater than 500 µM and an IC50 ([8]; Gel-based) greater than 500 µM.
CO[C@@H]1[C@@H](OC(N)=O)[C@@H](O)[C@H](Oc2ccc3c(O)c(NC(=O)c4ccc(O)c(CC=C(C)C)c4)c(=O)oc3c2C)OC1(C)C [Novobiocin, novobiocin, reference compound] showed an MIC [2, 18] of less than 6.25 µM, an MIC [3, 19] of less than 6.25 µM and an MIC ([5]; Escherichia coli, ATCC25922) of 158 µM (≈ 96.5 µg/mL).
With CCCCCCCCOC(=O)c1cc(O)c(O)c(O)c1 [Octyl gallate, octyl gallate] the IC50 [1, 17] was 50 µM, the IC50 [7] was 26 µM and the IC50 ([8]; Gel-based) was 50 µM. For the same compound, the “Inhibition of E. coli DNA topoisomerase IV” value [8] was “strongly inhibit”, the IC50 [9] was 41.2 µM and the MIC [2, 18] was 200 µM (≈ 56.5 µg/mL). It also gave an MIC [3, 19] of 100 µM (≈ 28.2 µg/mL) and an MIC ([5]; Escherichia coli, ATCC25922) greater than 200 µM.
O=C(Oc1ccccc1)c1cc(O)c(O)c(O)c1 [Phenyl gallate, phenyl gallate] was tested, and the IC50 ([1]; read-out: IC50 against E. coli DNA gyrase, Gel-based, gel-based) was greater than 100 µM, the IC50 ([7]; read-out: IC50 against E. coli DNA gyrase, SDFQ, supercoiling, SDFQ) was greater than 100 µM and the IC50 ([9]; read-out: IC50 against E. coli topoisomerase IV, SDFQ, relaxation, SDFQ) was greater than 100 µM. The MIC ([2]; S. aureus ATCC 14775) was 200 µM (≈ 49.2 µg/mL), the MIC ([3]; MRSA ATCC 33591) was 200 µM (≈ 49.2 µg/mL) and the MIC [4] was greater than 200 µM. For the same compound, the MIC ([5]; E. coli ATCC 25922) was greater than 200 µM and the MIC [6] was greater than 200 µM.
In the case of O=c1oc2c(O)c(O)cc3c(=O)oc4c(O)c(O)cc1c4c23 [ellagic acid, reference compound], the “Inhibition of E. coli DNA gyrase” value [1] is reported as “strongly inhibit”.
Compound tannic acid has an IC50 ([1]; read-out: IC50 against E. coli DNA gyrase, gel (Figure 1)) of 1 µM.
